According to ChEMBL document CHEMBL1932969, “Acyl derivatives of boswellic acids as inhibitors of NF-κB and STATs” (Bioorg Med Chem Lett, 2012):
Active and inactive are the calls of the source. The rule behind the calls is not given here.

Tests used:
[1] = system: HL-60; experiment: Induction of apoptosis in p53-deficient human HL60 cells assessed as DNA fragmentation at 50 uM after 6 hrs by agarose gel electrophoresis; type: functional, cell-based
Method in brief: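 2 × 10⁶ HL-60 cells treated with derivatives at 50 µM for 6 h, then scored for an apoptotic DNA ladder of 180–200 bp fragments or multiples. The positive control is 4 µM camptothecin for 6 h.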

[2] = target: Transcription factor p65 (Homo sapiens) (UniProt Q04206); experiment: Inhibition of NF-kappaB p65 subunit protein expression in p53-deficient human HL60 cells at 50 uM after 6 hrs by Western blot analysis; type: cell-based; conditions: HL-60
Method in brief: (§1)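 HL-60 cells treated with or without compound (20 and 50 µM) for 6 h. Total cell lysates (70 µg protein) are run on 10% SDS–PAGE and immunoblotted for NF-κB p50 and p65.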

[3] = system: HL-60; experiment: Induction of autophagy in p53-deficient human HL60 cells at 50 uM after 6 hrs by acridine orange staining; type: functional, cell-based
Method in brief: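 Autophagy scored by flow cytometry of HL-60 cells stained with acridine orange after 6 h exposure.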

[4] = target: T1, Signal transducer and activator of transcription 5A (Homo sapiens) (UniProt P42229); experiment: Inhibition of STAT5 protein expression in p53-deficient human HL60 cells at 20 to 50 uM after 6 hrs by Western blot analysis; type: cell-based; conditions: HL-60
T1 sequence (whole entry): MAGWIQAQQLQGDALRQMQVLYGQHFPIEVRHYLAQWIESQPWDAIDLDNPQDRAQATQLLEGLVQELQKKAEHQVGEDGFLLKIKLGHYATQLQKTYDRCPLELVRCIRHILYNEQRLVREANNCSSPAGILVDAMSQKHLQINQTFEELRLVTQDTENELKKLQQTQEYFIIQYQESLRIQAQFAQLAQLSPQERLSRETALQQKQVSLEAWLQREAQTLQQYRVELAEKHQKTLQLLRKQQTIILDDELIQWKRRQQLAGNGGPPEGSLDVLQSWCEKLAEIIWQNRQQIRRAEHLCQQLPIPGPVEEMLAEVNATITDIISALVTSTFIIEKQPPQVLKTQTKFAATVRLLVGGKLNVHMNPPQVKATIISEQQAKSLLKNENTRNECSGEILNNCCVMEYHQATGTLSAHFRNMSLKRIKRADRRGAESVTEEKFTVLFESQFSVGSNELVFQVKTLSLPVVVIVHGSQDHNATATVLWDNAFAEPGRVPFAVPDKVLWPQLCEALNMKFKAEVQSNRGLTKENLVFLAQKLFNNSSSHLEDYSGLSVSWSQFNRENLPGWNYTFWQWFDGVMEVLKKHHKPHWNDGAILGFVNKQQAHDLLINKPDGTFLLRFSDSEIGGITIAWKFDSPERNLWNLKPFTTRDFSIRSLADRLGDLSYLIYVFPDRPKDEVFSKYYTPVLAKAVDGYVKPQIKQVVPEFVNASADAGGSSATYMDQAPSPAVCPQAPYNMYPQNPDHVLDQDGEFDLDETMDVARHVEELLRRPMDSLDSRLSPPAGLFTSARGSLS

[5] = target: T2, Signal transducer and activator of transcription 6 (Homo sapiens) (UniProt P42226); experiment: Inhibition of STAT6 protein expression in p53-deficient human HL60 cells at 20 to 50 uM after 6 hrs by Western blot analysis; type: cell-based; conditions: HL-60
T2 sequence (whole entry): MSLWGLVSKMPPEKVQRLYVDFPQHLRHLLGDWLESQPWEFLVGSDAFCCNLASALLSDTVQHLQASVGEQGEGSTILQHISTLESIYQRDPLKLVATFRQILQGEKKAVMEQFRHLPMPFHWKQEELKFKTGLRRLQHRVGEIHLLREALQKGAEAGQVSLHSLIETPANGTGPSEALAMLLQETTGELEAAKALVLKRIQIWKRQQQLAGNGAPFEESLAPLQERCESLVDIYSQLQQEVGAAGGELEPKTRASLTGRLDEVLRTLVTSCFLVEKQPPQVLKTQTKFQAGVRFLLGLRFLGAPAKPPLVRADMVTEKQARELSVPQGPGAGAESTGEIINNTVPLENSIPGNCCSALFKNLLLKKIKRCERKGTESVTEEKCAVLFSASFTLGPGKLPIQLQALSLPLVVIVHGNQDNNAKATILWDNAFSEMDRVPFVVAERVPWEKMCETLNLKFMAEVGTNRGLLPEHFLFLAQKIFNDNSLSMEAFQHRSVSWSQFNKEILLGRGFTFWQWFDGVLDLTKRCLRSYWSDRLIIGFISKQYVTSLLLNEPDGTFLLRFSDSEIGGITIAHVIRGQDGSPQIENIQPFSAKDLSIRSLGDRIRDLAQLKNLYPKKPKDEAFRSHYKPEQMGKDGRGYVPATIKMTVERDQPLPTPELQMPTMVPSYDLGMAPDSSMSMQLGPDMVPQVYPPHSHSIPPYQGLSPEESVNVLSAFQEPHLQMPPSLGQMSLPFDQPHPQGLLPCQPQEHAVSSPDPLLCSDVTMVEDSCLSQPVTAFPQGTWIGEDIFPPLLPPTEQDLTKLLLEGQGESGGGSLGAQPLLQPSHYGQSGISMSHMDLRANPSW

[6] = system: HEp-2; experiment: Anticancer activity against human Hep2 cells assessed as growth inhibition at 50 uM after 48 hrs by SRB assay; type: functional; conditions: HEp-2, 48 h, read-out: GI
Method in brief: (§2)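 Cells exposed to test compounds at 50 µM for 48 h. Read-out is percent growth inhibition, with SEM given. 5-Fluorouracil and adriamycin serve as reference agents.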

[7] = system: PC-3; experiment: Anticancer activity against human PC3 cells assessed as growth inhibition at 50 uM after 48 hrs by SRB assay; type: functional; conditions: PC-3, 48 h, read-out: GI; method in brief: as §2
[8] = target: T1, Signal transducer and activator of transcription 5A (Homo sapiens); experiment: Inhibition of STAT5 Tyr694/699 phosphorylation in p53-deficient human HL60 cells at 20 to 50 uM after 6 hrs by Western blot analysis; type: cell-based; conditions: HL-60
[9] = target: Signal transducer and activator of transcription 3 (Homo sapiens) (UniProt P40763); experiment: Inhibition of STAT3 Thr705 phosphorylation in p53-deficient human HL60 cells at 20 to 50 uM after 6 hrs by Western blot analysis; type: cell-based; conditions: HL-60
[10] = system: HL-60; experiment: Induction of apoptosis in p53-deficient human HL60 cells assessed as apoptotic cells at 50 uM after 6 hrs by FITC-conjugated annexinV/PI-based flow cytometric analysis (reference value: 5 %); type: functional
Method in brief: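 HL-60 cells incubated with each analog at 50 µM for 6 h, stained with annexin V-FITC/propidium iodide and analysed by flow cytometry. Lower right quadrant is apoptotic, upper right post-apoptotic, upper left necrotic. Three experiments, with representative dot plots shown.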

[11] = target: Signal transducer and activator of transcription 3 (Homo sapiens) (UniProt P40763); experiment: Inhibition of STAT3 Ser727 phosphorylation in p53-deficient human HL60 cells at 20 to 50 uM after 6 hrs by Western blot analysis; type: cell-based; conditions: HL-60
[12] = system: HL-60; experiment: Inhibition of STAT3alpha protein expression in p53-deficient human HL60 cells at 20 to 50 uM after 6 hrs by Western blot analysis; type: cell-based
[13] = system: HL-60; experiment: Inhibition of NF-kappaB p50 subunit protein expression in p53-deficient human HL60 cells at 50 uM after 6 hrs by Western blot analysis; type: cell-based; method in brief: as §1
[14] = system: DU-145; experiment: Anticancer activity against human DU145 cells assessed as growth inhibition at 50 uM after 48 hrs by SRB assay; type: functional; conditions: DU-145, 48 h, read-out: GI; method in brief: as §2

Chain of Signal transducer and activator of transcription 3 (Homo sapiens) (P40763 whole entry): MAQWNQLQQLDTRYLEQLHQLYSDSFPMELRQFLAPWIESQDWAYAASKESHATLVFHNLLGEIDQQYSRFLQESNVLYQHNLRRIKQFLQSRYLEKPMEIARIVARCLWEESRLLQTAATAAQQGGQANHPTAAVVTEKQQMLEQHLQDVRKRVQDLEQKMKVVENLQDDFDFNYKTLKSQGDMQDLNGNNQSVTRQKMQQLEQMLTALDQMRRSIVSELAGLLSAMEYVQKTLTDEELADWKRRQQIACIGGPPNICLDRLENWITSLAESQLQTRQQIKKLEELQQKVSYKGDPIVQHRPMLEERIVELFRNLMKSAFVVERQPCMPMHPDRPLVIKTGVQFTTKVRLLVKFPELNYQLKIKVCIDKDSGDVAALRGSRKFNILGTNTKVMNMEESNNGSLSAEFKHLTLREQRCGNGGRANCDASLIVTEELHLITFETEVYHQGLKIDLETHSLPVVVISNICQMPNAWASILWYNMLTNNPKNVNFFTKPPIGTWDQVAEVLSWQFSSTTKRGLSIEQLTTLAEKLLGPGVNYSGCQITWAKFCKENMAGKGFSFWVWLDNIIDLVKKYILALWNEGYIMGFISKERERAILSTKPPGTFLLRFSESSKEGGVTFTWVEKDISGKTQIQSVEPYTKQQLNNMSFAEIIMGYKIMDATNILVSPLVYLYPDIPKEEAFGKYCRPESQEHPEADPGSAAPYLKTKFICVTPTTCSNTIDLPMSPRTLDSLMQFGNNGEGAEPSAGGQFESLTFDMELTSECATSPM
Chain of Transcription factor p65 (Homo sapiens) (Q04206 whole entry): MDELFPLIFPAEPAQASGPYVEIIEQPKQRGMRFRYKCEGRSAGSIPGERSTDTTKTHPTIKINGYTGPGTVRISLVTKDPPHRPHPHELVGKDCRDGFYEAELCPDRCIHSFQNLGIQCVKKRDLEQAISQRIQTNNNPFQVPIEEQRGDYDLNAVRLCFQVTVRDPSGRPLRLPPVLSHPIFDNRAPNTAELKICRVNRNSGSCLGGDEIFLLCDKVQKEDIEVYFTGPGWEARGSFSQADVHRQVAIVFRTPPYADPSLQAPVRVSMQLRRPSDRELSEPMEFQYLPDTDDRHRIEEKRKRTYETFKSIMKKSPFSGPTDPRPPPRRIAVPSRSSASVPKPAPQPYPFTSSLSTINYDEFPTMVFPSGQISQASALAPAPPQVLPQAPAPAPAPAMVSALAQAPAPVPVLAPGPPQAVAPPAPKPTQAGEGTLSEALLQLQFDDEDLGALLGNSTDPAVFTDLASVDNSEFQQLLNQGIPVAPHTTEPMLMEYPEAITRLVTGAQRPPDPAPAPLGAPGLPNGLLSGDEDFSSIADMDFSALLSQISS

inhibition [2]: 90% | inhibition [4]: Active | inhibition [5]: Active | inhibition [8]: Active | inhibition [9]: Active | inhibition [11]: Active
Structure (SMILES): CCCC(=O)O[C@@H]1CC[C@@]2(C)[C@@H](CC[C@]3(C)[C@@H]2C(=O)C=C2[C@@H]4[C@@H](C)[C@H](C)CC[C@]4(C)CC[C@]23C)[C@@]1(C)C(=O)O
Activity [1]: Active | Activity [3]: inactive | inhibition of growth at 50 µM [6]: 98% | inhibition of growth at 50 µM [7]: 96% | Activity [10]: 32% | inhibition [12]: Active | inhibition [13]: Active | inhibition of growth at 50 µM [14]: 93%
